Data as given in publication PMC6045484 (ACS Omega, 2018).
Converted amounts (≈) assume the structure as drawn.

Experiments:
[1] = test system: P. falciparum (W2); experiment: in vitro antimalarial activity, plasmodial LDH; format: cell-based, Plasmodium falciparum; conditions: Plasmodium falciparum, W2, 72 h, read-out: P. falciparum (W2) IC50, CQ-resistant W2 strain, 72 h
In short: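 P. falciparum-infected erythrocytes (2% parasitemia, 2% hematocrit) in RPMI 1640 with 10% human serum and 60 μg/mL amikacin. Exposed to test compound dilutions for 72 h at 37 °C under 90% N2/5% O2/5% CO2. LDH measured with Malstat reagent (30 min, room temperature), then NBT/PES for 1 h in the dark, stopped with 5% acetic acid, read at 650 nm. IC50 from dose-response curves.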

[2] = test system: MRSA (ATCC33591); experiment: in vitro antibacterial activity; format: cell-based, methicillin-resistant Staphylococcus aureus; conditions: Staphylococcus aureus, ATCC33591|MRSA, read-out: MIC, MRSA
In short: (§1)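 Test compound serially diluted in 20% DMSO/saline and plated in duplicate, up to 20 μg/mL. Inoculum in cation-adjusted Mueller–Hinton broth, pH 7.3, set by OD630 to 5 × 10^5 CFU/mL. Incubated 16–20 h at 35 °C; 530 nm read before and after. IC50 is 50% growth inhibition; MIC is no detectable growth. MBC from clear wells subcultured on agar. Ciprofloxacin control.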

[3] = test system: SK-MEL, KB, BT-549, SK-OV-3, VERO and LLC-PK1 cells; experiment: cytotoxicity, neutral red uptake assay; format: cell-based, mammalian; conditions: highest test concentration 4760 ng/mL
In short: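 Cells seeded at 25 000/well and allowed 24 h to reach confluence. Test compound was then added and incubated 48 h. Viable cells were counted by a modified neutral red uptake method. The panel was four human cancer lines and two noncancerous mammalian kidney lines. Doxorubicin served as positive control and DMSO as negative control.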

[4] = test system: L. donovani promastigotes; experiment: in vitro antileishmanial activity, alamarBlue assay; format: cell-based, Leishmania donovani; conditions: Leishmania donovani, 48 h; for IC50: read-out: L. donovani IC50, promastigotes, 48 h; for IC90: read-out: L. donovani IC90, promastigotes, 48 h
[5] = test system: M. intracellulare (ATCC23068); experiment: in vitro antibacterial activity, modified alamarBlue procedure; format: cell-based, Mycobacterium intracellulare; conditions: Mycobacterium intracellulare; for IC50: ATCC23068, read-out: IC50 (concentration that affords 50% growth inhibition), M. intracellulare; for MBC: ATCC23068, read-out: MBC (minimum bactericidal concentration), M. intracellulare; for MIC: ATCC23068, read-out: MIC, M. intracellulare
In short: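 Modified alamarBlue microplate method. Test compound serially diluted in 20% DMSO/saline, duplicate wells, up to 20 μg/mL. Inoculum 2.0 × 10^6 CFU/mL in Middlebrook 7H9 with OADC, pH 7.3, containing 5% alamarBlue. Incubated 70–74 h at 37 °C, 10% CO2; fluorescence 544ex/590em read before and after. MIC: no blue-to-pink change. MBC by subculturing blue wells on agar. Ciprofloxacin control.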

[6] = test system: SA (ATCC29213); experiment: in vitro antibacterial activity; format: cell-based; conditions: Staphylococcus aureus; for IC50: ATCC29213, read-out: IC50 (concentration that affords 50% growth inhibition), SA; for MBC: ATCC29213, read-out: MBC (minimum bactericidal concentration), SA; for MIC: ATCC29213, read-out: MIC, SA
In short: as §1

[7] = test system: P. falciparum (D6); experiment: in vitro antimalarial activity, plasmodial LDH; format: cell-based, Plasmodium falciparum; conditions: Plasmodium falciparum, D6, 72 h, read-out: P. falciparum (D6) IC50
[8] = test system: C. neoformans ATCC90113; experiment: in vitro antifungal activity; format: cell-based, Cryptococcus neoformans; conditions: Cryptococcus neoformans; for IC50: ATCC90113, read-out: C. neoformans IC50; for MFC: ATCC90113, read-out: C. neoformans MFC; for MIC: ATCC90113, read-out: C. neoformans MIC
In short: (§2)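 Modified NCCLS broth method in Sabouraud dextrose. Inoculum set by OD630 to 1.5 × 10^3 CFU/mL. Test compound serially diluted in 20% DMSO/saline, duplicate wells, up to 20 μg/mL. Incubated 70–74 h at 35 °C; 530 nm read before and after. IC50 is 50% growth inhibition; MIC is no detectable growth. MFC from clear wells subcultured on agar. Amphotericin B control.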

[9] = test system: C. albicans ATCC90028; experiment: in vitro antifungal activity; format: cell-based, Candida albicans; conditions: Candida albicans; for IC50: ATCC90028, read-out: C. albicans IC50; for MFC: ATCC90028, read-out: C. albicans MFC; for MIC: ATCC90028, read-out: C. albicans MIC
In short: as §2

[10] = test system: A. fumigatus ATCC 90906; experiment: in vitro antifungal activity; format: cell-based, Aspergillus fumigatus; conditions: Aspergillus fumigatus; for IC50: ATCC90906, read-out: A. fumigatus IC50; for MFC: ATCC90906, read-out: A. fumigatus MFC; for MIC: ATCC90906, read-out: A. fumigatus MIC
In short: as §2

| SMILES | IC50 [1] [mg/L] | MIC [2] [mg/L] | cytotoxicity CTX [3] | IC50 [4] [mg/L] | IC90 [4] [mg/L] | IC50 [5] [mg/L] | MBC [5] [mg/L] | MIC [5] [mg/L] | IC50 [6] [mg/L] | MBC [6] [mg/L] | MIC [6] [mg/L] | IC50 [7] [mg/L] | IC50 [8] [mg/L] | MFC [8] [mg/L] | MIC [8] [mg/L] | IC50 [9] [mg/L] | MFC [9] [mg/L] | MIC [9] [mg/L] | IC50 [10] [mg/L] | MFC [10] [mg/L] | further results |
| --- | --- | --- | --- | --- | --- | --- | --- | --- | --- | --- | --- | --- | --- | --- | --- | --- | --- | --- | --- | --- | --- |
| CCCCCOc1c(OC)cc(NC(C)CCCNC(=O)C(N)Cc2cc3ccccc3[nH]2)c2nc(C(C)(C)C)ccc12 (stereo not drawn) [compound 98, 2-Amino-N-(4-(2-tert-butyl-6-methoxy-5-(pentyloxy)quinolin-8-ylamino)pentyl)-3-(1H-indol-2-yl)propanamide] | > 4.76 | 5 (≈ 8.51 µM) | NC (NC, not cytotoxic up to 4760 ng/mL (4.76 μg/mL)) | 1.81 (≈ 3.08 µM) | 2.93 (≈ 4.98 µM) | 8.47 (≈ 14.4 µM) | 20 (≈ 34 µM) | 10 (≈ 17 µM) | 1.95 (≈ 3.32 µM) | 10 (≈ 17 µM) | 5 (≈ 8.51 µM) | > 4.76 | 1.21 (≈ 2.06 µM) | 2.5 (≈ 4.25 µM) | 2.5 (≈ 4.25 µM) | 18.8 (≈ 31.9 µM) | > 20 | > 20 | > 20 | > 20 | MIC [10]: > 20 mg/L |
| CCCCCCOc1c(OC)cc(NC(C)CCCNC(=O)C(N)CCSC)c2nc(C(C)(C)C)ccc12 (stereo not drawn) [compound 102, 2-Amino-N-(4-(2-tert-butyl-5-(hexyloxy)-6-methoxyquinolin-8-ylamino)pentyl)-4-(methylthio)butanamide] | 2.8 (≈ 5.12 µM) | 20 (≈ 36.6 µM) | NC (NC, not cytotoxic up to 4760 ng/mL (4.76 μg/mL)) | 5.9 (≈ 10.8 µM) | 22 (≈ 40.2 µM) | 11.2 (≈ 20.4 µM) | 20 (≈ 36.6 µM) | 20 (≈ 36.6 µM) | 5.03 (≈ 9.2 µM) | 20 (≈ 36.6 µM) | 10 (≈ 18.3 µM) | 2.8 (≈ 5.12 µM) | > 20 | > 20 | > 20 | > 20 | > 20 | > 20 | > 20 | > 20 | MIC [10]: > 20 mg/L |
| CCCCCCOc1c(OC)cc(NC(C)CCCNC(=O)C(N)C(C)CC)c2nc(C(C)(C)C)ccc12 (stereo not drawn) [compound 104, 2-Amino-N-(4-(2-tert-butyl-5-(hexyloxy)-6-methoxyquinolin-8-ylamino)pentyl)-3-methylpentanamide] | 4 (≈ 7.56 µM) | > 20 | NC (NC, not cytotoxic up to 4760 ng/mL (4.76 μg/mL)) | 16 (≈ 30.3 µM) | 30 (≈ 56.7 µM) | > 20 | > 20 | > 20 | 13.2 (≈ 24.9 µM) | > 20 | > 20 | 4.76 (≈ 9 µM) | > 20 | > 20 | > 20 | > 20 | > 20 | > 20 | > 20 | > 20 | MIC [10]: > 20 mg/L |
| CCCCCCOc1c(OC)cc(NC(C)CCCNC(=O)C(N)Cc2cnc[nH]2)c2nc(C(C)(C)C)ccc12 (stereo not drawn) [compound 105, 2-Amino-N-(4-(2-tert-butyl-5-(hexyloxy)-6-methoxyquinolin-8-ylamino)pentyl)-3-(1H-imidazole-5-yl)propanamide] | 1.7 (≈ 3.08 µM) | 10 (≈ 18.1 µM) | NC (NC, not cytotoxic up to 4760 ng/mL (4.76 μg/mL)) | 3.5 (≈ 6.33 µM) | 7 (≈ 12.7 µM) | 5.94 (≈ 10.7 µM) | 10 (≈ 18.1 µM) | 10 (≈ 18.1 µM) | 2.79 (≈ 5.05 µM) | 10 (≈ 18.1 µM) | 5 (≈ 9.05 µM) | 2.4 (≈ 4.34 µM) | > 20 | > 20 | > 20 | 19.4 (≈ 35.1 µM) | > 20 | > 20 | > 20 | > 20 | MIC [10]: > 20 mg/L |
| CCCCCCOc1c(OC)cc(NC(C)CCCNC(=O)C(N)Cc2ccccc2)c2nc(C(C)(C)C)ccc12 (stereo not drawn) [compound 106, 2-Amino-N-(4-(2-tert-butyl-5-(hexyloxy)-6-methoxyquinolin-8-ylamino)pentyl)-3-phenylpropanamide] | > 4.76 | 20 (≈ 35.5 µM) | NC (NC, not cytotoxic up to 4760 ng/mL (4.76 μg/mL)) | 9.89 (≈ 17.6 µM) | > 40 | 18.1 (≈ 32.1 µM) | > 20 | > 20 | 10.7 (≈ 19 µM) | > 20 | 20 (≈ 35.5 µM) | > 4.76 | 9.83 (≈ 17.5 µM) | 20 (≈ 35.5 µM) | 20 (≈ 35.5 µM) | > 20 | > 20 | > 20 | > 20 | > 20 | MIC [10]: > 20 mg/L |
| CCCCCCOc1c(OC)cc(NC(C)CCCNC(=O)C(C)N)c2nc(C(C)(C)C)ccc12 (stereo not drawn) [compound 107, 2-Amino-N-(4-(2-tert-butyl-5-(hexyloxy)-6-methoxyquinolin-8-ylamino)pentyl)-propanamide] | > 4.76 | > 20 | NC (NC, not cytotoxic up to 4760 ng/mL (4.76 μg/mL)) | 17.1 (≈ 35.2 µM) | 37.3 (≈ 76.7 µM) | > 20 | > 20 | > 20 | > 20 | > 20 | > 20 | > 4.76 | > 20 | > 20 | > 20 | > 20 | > 20 | > 20 | > 20 | > 20 | MIC [10]: > 20 mg/L |
| CCCCCCOc1c(OC)cc(NC(C)CCCNC(=O)C(N)Cc2cc3ccccc3[nH]2)c2nc(C(C)(C)C)ccc12 (stereo not drawn) [compound 108, 2-Amino-N-(4-(2-tert-butyl-5-(hexyloxy)-6-methoxyquinolin-8-ylamino)pentyl)-3-(1H-indol-2-yl)propanamide] | > 4.76 | 10 (≈ 16.6 µM) | NC (NC, not cytotoxic up to 4760 ng/mL (4.76 μg/mL)) | 19.1 (≈ 31.7 µM) | > 40 | 12.7 (≈ 21.2 µM) | 20 (≈ 33.2 µM) | 20 (≈ 33.2 µM) | 4.98 (≈ 8.27 µM) | > 20 | 10 (≈ 16.6 µM) | > 4.76 | 5.09 (≈ 8.46 µM) | 10 (≈ 16.6 µM) | 10 (≈ 16.6 µM) | > 20 | > 20 | > 20 | > 20 | > 20 | MIC [10]: > 20 mg/L |
| CCCCCCCOc1c(OC)cc(NC(C)CCCNC(=O)C(N)Cc2ccccc2)c2nc(C(C)(C)C)ccc12 (stereo not drawn) [compound 112, 2-Amino-N-(4-(2-tert-butyl-5-(heptyloxy)-6-methoxyquinolin-8-ylamino)pentyl)-3-phenylpropanamide] | 2.2 (≈ 3.81 µM) | 10 (≈ 17.3 µM) | NC (NC, not cytotoxic up to 4760 ng/mL (4.76 μg/mL)) | 20 (≈ 34.7 µM) | 36 (≈ 62.4 µM) | > 20 | > 20 | > 20 | 4.06 (≈ 7.04 µM) | 10 (≈ 17.3 µM) | 10 (≈ 17.3 µM) | 3.2 (≈ 5.55 µM) | 4.56 (≈ 7.91 µM) | 5 (≈ 8.67 µM) | 5 (≈ 8.67 µM) | > 20 | > 20 | > 20 | > 20 | > 20 | MIC [10]: > 20 mg/L |
